Measured values collected from several papers.
Protocols differ between the studies behind these lines.
ADORA2B: Adenosine receptor A2b (ADORA2B, Homo sapiens, UniProt P29275)
PKN3: Serine/threonine-protein kinase N3 (PKN3, Homo sapiens, UniProt Q6P5Z2)
CFTR: Cystic fibrosis transmembrane conductance regulator (CFTR, Homo sapiens, UniProt P13569)

SMILES | target | observed | action | technique | concentration | notes | inhibition
CC(C)CC(C)N1CCCn2c1nc1c2c(=O)n(C)c(=O)n1C (stereo not drawn) | ADORA2B | ligand displacement | – | radioligand | 10 µM | cell membranes | 1%
Cn1cncc1C1=CN(c2ncnc3[nH]cnc23)CCS1 | PKN3 | enzyme activity | inhibitor | radiometric | 50 nM | – | 18.6%
CC(C)OC(=O)NC(C)(C)c1csc(-c2ccc(F)cc2)n1 | N-terminal Xaa-Pro-Lys N-methyltransferase 1 (Homo sapiens, UniProt Q9BV86) | enzyme activity | inhibitor | fluorescence | 100 µM | – | < 50%
CN1CCCn2c1nc1c2c(=O)n(C)c(=O)n1C | ADORA2B | ligand displacement | – | radioligand | 10 µM | cell membranes | 6%
O=C(CNc1cccc2ccccc12)NN=Cc1cc(Br)c(O)c(Br)c1 | CFTR | ion current | inhibitor | – | 50 µM | – | 87%
C#CCN1CCCn2c1nc1c2c(=O)n(C)c(=O)n1C | ADORA2B | ligand displacement | – | radioligand | 10 µM | cell membranes | 29%
O=C(c1ccc(F)cc1)N(Cc1ccccc1)C1CCCCC1 | Muscarinic acetylcholine receptor M1 (CHRM1, Homo sapiens, UniProt P11229) | cell-free assay | – | – | 10 µM | – | -1%
COCCOc1ccc(N2CCN(CCn3ncc4c3nc(N)n3nc(-c5ccco5)nc43)CC2)cc1 | ADORA2B | ligand displacement | – | radioligand | 10 µM | cell membranes | 25%
Cn1cnc(Br)c1C1=CN(c2ncnc3[nH]cnc23)CCS1 | PKN3 | enzyme activity | inhibitor | radiometric | 50 nM | – | 29.2%
CC(C)N1CCCn2c1nc1c2c(=O)n(C)c(=O)n1C | ADORA2B | ligand displacement | – | radioligand | 10 µM | cell membranes | -4%
CCN(c1cc(C#CCN2CCOCC2)cc(C(=O)NCc2c(C)cc(C)[nH]c2=O)c1C)[C@H]1CC[C@H](N(C)CCOC)CC1 | Histone-lysine N-methyltransferase NSD2 (NSD2, Homo sapiens, UniProt O96028) | enzyme activity | inhibitor | – | 1 µM | – | 26%
Cc1ccc(NCC(=O)NN=Cc2cc(Br)c(O)c(Br)c2O)cc1 | CFTR | ion current | inhibitor | – | 50 µM | – | 79%
CC(C)CN1CCCn2c1nc1c2c(=O)n(C)c(=O)n1C | ADORA2B | ligand displacement | – | radioligand | 10 µM | cell membranes | 5%
CN(C)C1CCN(CC#Cc2nn(C3CCCC3)c3nc(NCc4ccccc4)ncc23)C1 (stereo not drawn) | RAF proto-oncogene serine/threonine-protein kinase (RAF1, Homo sapiens, UniProt P04049, Y340D/Y341D) | enzyme activity | inhibitor | FRET | 0.1 µM | – | -5%
O=C(CNc1cccc2ccccc12)NN=Cc1cc(Br)c(O)c(Br)c1O | CFTR | ion current | inhibitor | – | 50 µM | – | 86%
CC(=O)c1nn(CC(=O)N2C[C@H](F)C[C@H]2C(=O)Nc2cccc(Br)n2)c2ccc(-c3cnc(C)nc3)cc12 | Chymase (CMA1, Homo sapiens, UniProt P23946) | enzyme activity | inhibitor | – | 10 µM | – | -1.2%
CCCCCC(C)N1CCCn2c1nc1c2c(=O)n(C)c(=O)n1C (stereo not drawn) | ADORA2B | ligand displacement | – | radioligand | 10 µM | cell membranes | -3%
CCN(CC)c1ccc(C2Nc3ccc(C(=O)c4ccccc4)cc3NC3=C2C(=O)CC(C)(C)C3)cc1 (stereo not drawn) | Beta-3 adrenergic receptor (ADRB3, Homo sapiens, UniProt P13945) | ligand displacement | – | radioligand | 10 µM | – | 0%
O=C(CNc1ccc(Cl)cc1)NN=Cc1cc(Br)c(O)c(Br)c1 | CFTR | ion current | inhibitor | – | 50 µM | – | 95%
CC(C)CCCC(C)N1CCCn2c1nc1c2c(=O)n(C)c(=O)n1C (stereo not drawn) | ADORA2B | ligand displacement | – | radioligand | 10 µM | cell membranes | 0%
COc1cc(NC(C)=O)c(Cl)cc1C(=O)Nc1nccs1 | ADORA2B | cell-free assay | – | – | 10 µM | – | -34.6%
O=C(CNc1ccc(Cl)cc1)NN=Cc1cc(Br)c(O)c(Br)c1O | CFTR | ion current | inhibitor | – | 50 µM | – | 91%
O=C(c1ccc(Cl)cc1)N(Cc1ccccc1)C1CCCCC1 | Prostaglandin E2 receptor EP2 subtype (PTGER2, Homo sapiens, UniProt P43116) | cell-free assay | – | – | 10 µM | – | 14.3%
O=C(NN=Cc1cc(Br)c(O)c(Br)c1)C(=O)Nc1ccc2ccccc2c1 | CFTR | ion current | inhibitor | – | 50 µM | – | 80%
